Measurements taken from article PMC2975065 (Journal of molecular biology, 2010).
Read-outs that look alike come from different tables or passages of the source.

Tests used:
[1] = biological target: T1, DiscII (Discoidin II) (Dictyostelium discoideum, UniProt P42530); assay: Glycan microarray analysis of Alexa 488-labelled DiscII; format: binding; settings: DiscII at 0.5 μg ml^-1; printed glycan arrays version 3.1
T1 sequence (P42530 1-257): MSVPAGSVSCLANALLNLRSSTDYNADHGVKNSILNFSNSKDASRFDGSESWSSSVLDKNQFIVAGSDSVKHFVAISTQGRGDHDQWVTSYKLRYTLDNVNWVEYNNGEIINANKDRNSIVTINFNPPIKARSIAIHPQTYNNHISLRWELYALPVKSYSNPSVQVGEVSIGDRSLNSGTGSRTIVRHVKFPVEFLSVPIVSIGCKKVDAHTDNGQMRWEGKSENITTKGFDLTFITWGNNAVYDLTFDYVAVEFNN
Summary of the method: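 Recombinant protein labelled with Alexa Fluor 488-TFP following the maker's protocol, then desalted on a polyacrylamide column. Screened on the Consortium for Functional Glycomics printed array v3.1 by the standard procedure, over 0.01–200 μg ml^-1 lectin. Binding read as fluorescence intensity.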

[2] = biological target: DiscI (Discoidin I) (Dictyostelium discoideum, UniProt P02886, S2A); assay: Glycan microarray analysis of Alexa 488-labelled DiscI; format: binding; settings: DiscI at 0.04 μg ml^-1; printed glycan arrays version 3.1
[3] = biological target: DiscI (Discoidin I, isoform A) (Dictyostelium discoideum, UniProt P02886, S2A); assay: Isothermal titration microcalorimetry; format: binding; settings: ITC; for n (stoichiometry, fitted): n fitted to the curve for high affinity ligands
[4] = biological target: T1, DiscII (Discoidin II); assay: Isothermal titration microcalorimetry; format: binding; settings: for -TΔS / -ΔG / -ΔH: DiscII, ITC, 25 °C, ligands marked c only one experiment
Summary of the method: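 Run on a VP-ITC at 25 °C in 20 mM Tris-HCl pH 7.5, 150 mM NaCl, with sugar and protein in the same buffer. Thirty 10 μL injections of 2–40 mM sugar, 5 min apart, went into 0.15 mM lectin in the cell, stirred at 310 rpm. Sugar-into-buffer controls were run. Data were fitted to a single-site model giving Ka and ΔH (n fixed at 1 for weak ligands), with ΔG and ΔS derived. Runs were at least duplicated, or single where material was short.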

[5] = biological target: T1, DiscII (Discoidin II); settings: ITC, taken from ref [29]; cited from earlier work
[6] = KD, 20 mM Tris-HCl pH 7.5, 150 mM NaCl, 25 °C, averaged over two or three experiments
[7] = 20 mM Tris-HCl pH 7.5, 150 mM NaCl, 25 °C, averaged over two or three experiments

DiscI (Discoidin I, isoform A), sequence (P02886 whole entry S2A, canonical isoform): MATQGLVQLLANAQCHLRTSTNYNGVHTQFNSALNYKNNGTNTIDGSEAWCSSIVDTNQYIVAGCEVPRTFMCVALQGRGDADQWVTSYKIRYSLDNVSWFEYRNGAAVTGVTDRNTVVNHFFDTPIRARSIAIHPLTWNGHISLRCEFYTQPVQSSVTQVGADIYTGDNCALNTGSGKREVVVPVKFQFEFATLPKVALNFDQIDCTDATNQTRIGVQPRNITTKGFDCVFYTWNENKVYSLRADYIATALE
DiscI (Discoidin I), sequence (P02886 whole entry S2A, canonical isoform): as above

SMILES | binding on glycan array (fluorescence intensity, in words) [2] | -TΔS ([3]; 25 °C) [kJ/mol] | -ΔG ([3]; 25 °C) [kJ/mol] | -ΔH ([3]; 25 °C) [kJ/mol] | Kd [3, 6] [µM] | Kd ([3]; Kd) [µM] | Kd [4] [mM] | -TΔS [4] [kJ/mol] | -ΔG [4] [kJ/mol] | Kd [3, 7] [µM] | other results
CC(=O)N[C@H]1[C@H](OC[C@H]2OC(O)[C@H](NC(C)=O)[C@@H](O)[C@H]2O)O[C@H](CO)[C@@H](O[C@@H]2O[C@H](CO)[C@H](O)[C@H](O)[C@H]2O)[C@@H]1O (stereo partly drawn) [Galβ1-4GlcNAcβ1-6GalNAc (n° 149), Galβ1-4GlcNAcβ1-6GalNAc] | – | – | – | – | – | – | – | – | – | – | binding on glycan array (fluorescence intensity, in words) [1]: highest affinity
CC(=O)N[C@H]1[C@H](O[C@H]2[C@@H](O)[C@@H](CO)OC(O)[C@@H]2O)O[C@H](CO)[C@H](O)[C@@H]1O (stereo partly drawn) [GalNAcβ1-3Gal] | less strongly | 28.81 ± 2.8 | 24.5 ± 0.3 | 53.2 ± 2.9 | 49.4 ± 1.5 | ~50 | 1.11 | 28.8 | 16.8 | – | increase in DiscI affinity when compared to GalNAc monosaccharide [3]: tenfold increase; n (stoichiometry, fitted) [3]: 0.81 ± 0.01; -ΔH [4]: 45.6 kJ/mol
CO[C@H]1O[C@H](CO)[C@H](O)[C@H](O)[C@H]1O [αMeGalactoside] | – | 30.5 ± 6.1 | 11.8 ± 0.2 | 42.4 ± 5.9 | – | – | – | – | – | 8390 ± 700 | –
CC(=O)N[C@H]1C(O)O[C@H](CO)[C@H](O)[C@@H]1O[C@@H]1O[C@H](CO)[C@H](O)[C@H](O)[C@H]1O (stereo partly drawn) [Gal1β-3GalNAc, Galβ1-3GalNAc] | binds | 19.5 ± 1.5 | 26.1 ± 0.4 | 45.6 ± 1.1 | 27.2 ± 4.6 | 27 | 1.38 | 26.0 | 16.3 | – | increase in DiscI affinity when compared to GalNAc monosaccharide [3]: tenfold increase; n (stoichiometry, fitted) [3]: 1.03± 0.01; -ΔH [4]: 42.3 kJ/mol
COC1OC(CO)C(O)C(O)C1O (stereo not drawn) [βMeGalactoside, β–Methyl-galactoside] | – | 25.9 ± 2.2 | 14.4 ± 0.2 | 40.3 ± 2.4 | – | – | – | – | – | 2960 ± 270 | -TΔS [5]: 6.7 kJ/mol; -ΔG [5]: 17.4 kJ/mol; -ΔH [5]: 24.3 kJ/mol; Kd [5]: 0.952 mM
CC(=O)NC1C(OC2C(O)C(CO)OC(O)C2NC(C)=O)OC(CO)C(O)C1O (stereo not drawn) [GlcNAcβ1-3GalNAc (n° 159), GlcNAcβ1-3GalNAc] | binds | – | – | – | – | – | – | – | – | – | –
CC(=O)N[C@H]1C(O)O[C@H](CO)[C@H](O)[C@@H]1O (mixture of isomers) [GalNAc, N-acetylgalactosamine] | – | 13.3 ± 6.0 | 20.0 ± 0.2 | 33.4 ± 5.8 | – | – | – | – | – | 302 ± 27 | -TΔS [5]: 3.5 kJ/mol; -ΔG [5]: 16.8 kJ/mol; -ΔH [5]: 20.3 kJ/mol; Kd [5]: 1.11 mM; Kd [3]: 300 µM
CC(=O)N[C@H]1C(O)O[C@H](CO)[C@@H](O[C@@H]2O[C@H](CO)[C@H](O)[C@H](O)[C@H]2O)[C@@H]1O (stereo partly drawn) [Gal1β1-4GlcNAc (LacNAc), Galβ1-4GlcNAc] | – | 23.3 ± 2.0 | 15.0 ± 0.2 | 38.4 ± 2.2 | 2390 ± 170 | – | 1.22 ± 0.023 | 20.5 ± 0.4 | 16.7 ± 0.5 | – | Kd (in words) [3]: millimolar range
O=C[C@H](O)[C@@H](O)[C@@H](O)[C@H](O)CO [Galactose, galactose] | – | 17.1 ± 7.5 | 13.8 ± 0.1 | 31 ± 7.4 | 3770 ± 200 | 3000 to 4000 | – | – | – | – | –
